Residue numbers refer to the chain shown, from its start. The source made the active and inactive calls. No cut-off for these calls is given here. Where a SMILES comes first, the peptide text is derived from it. Bridges are numbered along the chain shown (N, C = ends). [ ]: non-standard residue; d: D form. The star is where a group is joined. NH(β-GlcNAc) = CC(=O)N[C@@H]1[C@@H](O)[C@H](O)[C@@H](CO)O[C@H]1N*; Dap = NC[C@H](N)C(=O)O
Experiments:
[1] = tested on: T1, Substance-K receptor (Homo sapiens), P21452 [W263A]; test: Binding affinity against W263A human neurokinin-2 receptor (hNK-2R) using [3H]SR-48,968 as a radioligand
T1 sequence (whole entry): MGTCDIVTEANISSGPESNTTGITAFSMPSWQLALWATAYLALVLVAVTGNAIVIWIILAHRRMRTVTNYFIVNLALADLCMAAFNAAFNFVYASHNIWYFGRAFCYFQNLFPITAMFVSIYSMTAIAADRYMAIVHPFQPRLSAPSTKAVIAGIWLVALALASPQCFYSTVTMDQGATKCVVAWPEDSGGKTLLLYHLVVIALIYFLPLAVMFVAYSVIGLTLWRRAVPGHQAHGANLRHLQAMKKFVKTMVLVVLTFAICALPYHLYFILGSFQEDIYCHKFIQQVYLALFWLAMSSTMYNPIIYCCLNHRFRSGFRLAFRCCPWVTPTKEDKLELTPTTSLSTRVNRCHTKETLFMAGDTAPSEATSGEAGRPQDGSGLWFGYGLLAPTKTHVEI
Outline: (§1)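 Radioligand [3H]SR48968 was incubated for 30 min at 20 °C with membranes from stably transfected wild-type or mutant hNK-2R cells, in Tris-HCl 50 mM pH 7.4 buffer with protease inhibitors, NaCl, MnCl2 and BSA. Test ligands ranged 0.3 pM–10 μM, with nonspecific binding in 1 mM unlabeled ligand. Filtration through PEI-soaked filters was followed by scintillation counting. pKi was derived by curve fitting, duplicate determinations.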

[2] = tested on: Substance-K receptor (Homo sapiens), P21452 [H198A]; test: Binding affinity against H198A human neurokinin-2 receptor (hNK-2R) using [3H]nepadutant as a radioligand
Sequence of Substance-K receptor (Homo sapiens), P21452 [H198A] (P21452 whole entry H198A): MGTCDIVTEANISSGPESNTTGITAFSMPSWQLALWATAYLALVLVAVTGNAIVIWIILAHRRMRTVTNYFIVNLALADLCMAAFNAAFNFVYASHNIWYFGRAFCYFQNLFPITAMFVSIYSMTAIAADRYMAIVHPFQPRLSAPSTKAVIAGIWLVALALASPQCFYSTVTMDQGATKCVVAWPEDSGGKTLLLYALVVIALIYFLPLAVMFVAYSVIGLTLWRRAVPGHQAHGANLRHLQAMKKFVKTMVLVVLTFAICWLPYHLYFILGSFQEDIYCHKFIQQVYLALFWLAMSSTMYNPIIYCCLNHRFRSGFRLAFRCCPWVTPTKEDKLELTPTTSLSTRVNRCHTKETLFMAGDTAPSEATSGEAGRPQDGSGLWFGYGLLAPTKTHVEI
Outline: (§2)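 Membranes from cells stably transfected with wild-type or mutant hNK-2R, incubated with [3H]nepadutant for 60 min at 20 °C in 50 mM Tris-HCl pH 7.4 containing peptidase inhibitors, 150 mM NaCl, 5 mM MnCl2 and 1 g/L BSA. Competitors ranged 0.3 pM–10 μM. Nonspecific binding was defined with 1 mM unlabeled ligand. Bound label was collected by filtration and counted. Means from ≥3 duplicate experiments.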

[3] = tested on: Substance-K receptor (Homo sapiens), P21452 [Y107A]; test: Binding affinity against Y107A human neurokinin-2 receptor (hNK-2R) using [3H]nepadutant as a radioligand; outline: as §2
Sequence of Substance-K receptor (Homo sapiens), P21452 [Y107A] (P21452 whole entry Y107A): as the sequence (P21452 whole entry H198A) above, with Y107A, A198H counted along it

[4] = tested on: Substance-K receptor (Homo sapiens), P21452 [T171A]; test: Binding affinity against T171A human neurokinin-2 receptor (hNK-2R) using [3H]nepadutant as a radioligand; UB is undetectable binding; outline: as §2
Sequence of Substance-K receptor (Homo sapiens), P21452 [T171A] (P21452 whole entry T171A): as the sequence (P21452 whole entry H198A) above, with T171A, A198H counted along it

[5] = biological target: T2, Substance-K receptor (Homo sapiens) (UniProt P21452); test: Binding affinity against wild-type human Wild-type tachykinin receptor 2 (hNK-2R) using [125I]-NKA as a radioligand
T2 sequence (whole entry): T1 sequence (whole entry) with A263W

[6] = tested on: T3, Substance-K receptor (Homo sapiens), P21452 [C167A]; test: Binding affinity against C167A human neurokinin-2 receptor (hNK-2R) using [3H]nepadutant as a radioligand; UB is Undetectable Binding; outline: as §2
T3 sequence (whole entry): T1 sequence (whole entry) with C167A, A263W

[7] = tested on: Substance-K receptor (Homo sapiens), P21452 [Q109A]; test: Binding affinity against Q109A human neurokinin-2 receptor (hNK-2R) using [3H]nepadutant as a radioligand; outline: as §2
Sequence of Substance-K receptor (Homo sapiens), P21452 [Q109A] (P21452 whole entry Q109A): as the sequence (P21452 whole entry H198A) above, with Q109A, A198H counted along it

[8] = tested on: T3, Substance-K receptor (Homo sapiens), P21452 [C167A]; test: Binding affinity against C167A human neurokinin-2 receptor (hNK-2R) using [3H]SR-48,968 as a radioligand; outline: as §1
[9] = tested on: Substance-K receptor (Homo sapiens), P21452 [N110A]; test: Binding affinity against N110A human neurokinin-2 receptor (hNK-2R) using [3H]nepadutant as a radioligand; UB is Undetectable Binding; outline: as §2
Sequence of Substance-K receptor (Homo sapiens), P21452 [N110A] (P21452 whole entry N110A): as the sequence (P21452 whole entry H198A) above, with N110A, A198H counted along it

[10] = tested on: Substance-K receptor (Homo sapiens), P21452 [Y169A]; test: Binding affinity against Y169A human neurokinin-2 receptor (hNK-2R) using [3H]nepadutant as a radioligand; outline: as §2
Sequence of Substance-K receptor (Homo sapiens), P21452 [Y169A] (P21452 whole entry Y169A): as the sequence (P21452 whole entry H198A) above, with Y169A, A198H counted along it

[11] = tested on: T1, Substance-K receptor (Homo sapiens), P21452 [W263A]; test: Binding affinity against W263A human neurokinin-2 receptor (hNK-2R) using [3H]nepadutant as a radioligand; UB is Undetectable Binding; outline: as §2
[12] = tested on: Substance-K receptor (Homo sapiens), P21452 [Y206F]; test: Binding affinity against Y206F human neurokinin-2 receptor (hNK-2R) using [3H]nepadutant as a radioligand; outline: as §2
Sequence of Substance-K receptor (Homo sapiens), P21452 [Y206F] (P21452 whole entry Y206F): as the sequence (P21452 whole entry H198A) above, with A198H, Y206F counted along it

Work on `CC(=O)N[C@@H]1[C@@H](O)[C@H](O)[C@@H](CO)O[C@H]1NC(=O)C[C@@H]1NC(=O)[C@H](CC(C)C)NC(=O)[C@@H]2CNC(=O)C[C@H](NC1=O)C(=O)N[C@@H](Cc1c[nH]c3ccccc13)C(=O)N[C@@H](Cc1ccccc1)C(=O)N2` (cyclo(D(NH(β-GlcNAc))DWF[Dap]L); lactam 2-5) yielded a KD/Ki [1] of 502 nM, a KD/Ki [2] of 11.5 nM and a KD/Ki [3] of 0.75 nM. The UB [4] was “inactive”, the KD/Ki [5] was 2.4 nM and the UB [6] was “inactive”. For the same molecule, the KD/Ki [7] was 0.85 nM, the KD/Ki [8] was > 10 µM and the UB [9] was “inactive”. For the same molecule, the KD/Ki [10] was 4.1 nM, the UB [11] was “inactive” and the KD/Ki [12] was 1.1 nM.
